Assay results: ChEMBL document CHEMBL4330056, “Synthesis and Cytotoxic and Antiviral Profiling of Pyrrolo- and Furo-Fused 7-Deazapurine Ribonucleosides” (J Med Chem, 2018)
Calls of active or inactive are those of the source. The rule behind the calls is not given here.

How the values were obtained:
[1] = tested on: Hepatitis C virus; assay: Antiviral activity against Hepatitis C virus genotype 1b infected in human Huh-luc replicon cells after 3 days by luciferase assay; type: functional, organism-based, Hepacivirus hominis; settings: subtype 1b, 72 h
[2] = Cytotoxicity against human Hep2 cells assessed as reduction in cell viability after 3 days by CellTiter-Glo assay; type: cell-based; settings: HEp-2 cells
[3] = tested on: Hepatitis C virus; assay: Antiviral activity against Hepatitis C virus genotype 2a infected in human Huh-luc replicon cells after 3 days by luciferase assay; type: functional, organism-based, Hepacivirus hominis; settings: subtype 2a, 72 h
[4] = tested on: BJ; assay: Antiproliferative activity against human BJ cells after 3 days by MTS assay; settings: 72 h
[5] = tested on: MRC5; assay: Antiproliferative activity against human MRC5 cells after 3 days by MTS assay; settings: MRC5, 72 h
[6] = tested on: A549; assay: Antiproliferative activity against human A549 cells after 3 days by MTS assay; type: functional, cell-based; settings: A549, 72 h
[7] = tested on: CCRF-CEM; assay: Antiproliferative activity against human CCRF-CEM cells after 3 days by MTS assay; type: functional, cell-based; settings: 72 h
[8] = Antiproliferative activity against human CEM-DNR-bulk cells after 3 days by MTS assay; settings: 72 h
[9] = tested on: HCT-116; assay: Antiproliferative activity against human HCT116 cells after 3 days by MTS assay; type: functional, cell-based; settings: HCT-116, 72 h
[10] = tested on: HCT-116; assay: Antiproliferative activity against p53 gene knocked out human HCT116 cells after 3 days by MTS assay; type: functional, cell-based; settings: HCT-116, 72 h
[11] = tested on: K562; assay: Antiproliferative activity against human K562 cells after 3 days by MTS assay; type: functional, cell-based; settings: K562, 72 h
[12] = Antiproliferative activity against human K562-TAX cells after 3 days by MTS assay; type: functional, cell-based; settings: 72 h
[13] = tested on: U2OS; assay: Antiproliferative activity against human U2OS cells after 3 days by MTS assay; type: functional, cell-based; settings: 72 h
[14] = tested on: HL-60; assay: Antiproliferative activity against human HL60 cells after 72 hrs by XTT assay; type: functional, cell-based; settings: HL-60, 72 h
[15] = tested on: HepG2; assay: Antiproliferative activity against human HepG2 cells after 72 hrs by XTT assay; type: functional, cell-based; settings: HepG2, 72 h
[16] = tested on: HeLa S3; assay: Antiproliferative activity against human HeLaS3 cells after 72 hrs by XTT assay; type: functional, cell-based; settings: HeLa S3, 72 h
[17] = molecular target: T1, Adenosine kinase (Homo sapiens, UniProt P55263); assay: Substrate activity at recombinant human ADK assessed as compound phosphorylation at 50 uM after 20 mins in presence of [3H]-adenosine by UPLC; type: ADME
T1 sequence (P55263 whole entry): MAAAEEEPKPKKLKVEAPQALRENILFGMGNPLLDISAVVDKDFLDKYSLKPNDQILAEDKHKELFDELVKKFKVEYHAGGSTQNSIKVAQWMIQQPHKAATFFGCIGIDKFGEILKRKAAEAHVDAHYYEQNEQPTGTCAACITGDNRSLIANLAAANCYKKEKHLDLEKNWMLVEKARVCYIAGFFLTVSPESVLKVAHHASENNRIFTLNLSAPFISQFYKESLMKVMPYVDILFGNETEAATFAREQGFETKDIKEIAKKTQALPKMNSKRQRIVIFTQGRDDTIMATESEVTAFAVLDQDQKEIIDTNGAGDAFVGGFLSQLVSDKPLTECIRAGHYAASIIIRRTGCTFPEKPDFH

[18] = molecular target: T1, Adenosine kinase; assay: Inhibition of recombinant human ADK using [3H]-adenosine as substrate after 20 mins by TLC scanner-based analysis relative to control
Summary of the method: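 ADK inhibition: 50 μM adenosine substrate with 10 μM test compound and 97 ng enzyme, 20 min at 37 °C.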

[19] = tested on: Influenza A virus; assay: Antiviral activity against Influenza A virus (A/Mexico/4108/2009(H1N1)) infected in MDCK cells assessed as inhibited virus-induced cytopathic effect incubated for 2 days by XTT assay; type: functional, organism-based
[20] = tested on: Human orthopneumovirus; assay: Antiviral activity against Human respiratory syncytial virus A2 infected in Hep2 cells assessed as reduction in virus-induced cytopathic effect incubated for 4 days by CellTiter-Glo viability reagent based assay; type: functional, organism-based
[21] = tested on: Coxsackievirus B3; assay: Antiviral activity against Human coxsackie B3 Nancy infected in human HeLa cells assessed as inhibited virus-induced cytopathic effect incubated for 2 days by XTT assay; type: functional, organism-based
[22] = tested on: Human alphaherpesvirus 1; assay: Antiviral activity against human herpesvirus 1 HF infected in African green monkey Vero cells assessed as inhibited virus-induced cytopathic effect incubated for 3 days by XTT assay; type: functional, organism-based
[23] = tested on: dengue virus type 2; assay: Antiviral activity against Dengue virus 2 Thailand/16681/84 infected in African green monkey Vero cells assessed as inhibition of virus replication incubated for 3 days by fluorescence microscopy; type: functional, organism-based

Row | Compound | EC50 [1] | CC50 at 72 h [2] | EC50 [3] | IC50 [4] | IC50 [5] | IC50 [6] | IC50 [7] | IC50 [8] | IC50 [9] | IC50 [10] | IC50 [11] | IC50 [12] | IC50 [13] | IC50 [14] | IC50 [15] | IC50 [16] | Activity [17] | IC50 [18] | Activity [19] | Activity [20] | further results
1 | Cn1ccc2c3c(Cl)ncnc3n([C@@H]3O[C@H](CO)[C@@H](O)[C@H]3O)c21 | 36.4 µM | > 44.4 µM | > 44.4 µM | > 50 µM | > 50 µM | > 50 µM | > 50 µM | > 50 µM | > 50 µM | > 50 µM | > 50 µM | > 50 µM | > 50 µM | > 50 µM | > 50 µM | > 50 µM | 0% | > 10 µM | inactive | inactive | Activity [21]: inactive; Activity [22]: inactive; Activity [23]: inactive
2 | COc1ncnc2c1c1ccn(C)c1n2[C@@H]1O[C@H](CO)[C@@H](O)[C@H]1O | > 44.4 µM | > 44.4 µM | > 44.4 µM | > 50 µM | > 50 µM | > 50 µM | > 50 µM | > 50 µM | > 50 µM | > 50 µM | > 50 µM | > 50 µM | > 50 µM | > 50 µM | > 50 µM | > 50 µM | 0% | > 10 µM | inactive | inactive | Activity [21]: inactive; Activity [22]: inactive; Activity [23]: inactive
3 | Nc1ncnc2c1c1occc1n2[C@@H]1O[C@H](CO)[C@@H](O)[C@H]1O | 0.3 µM | > 44.4 µM | 0.33 µM | > 50 µM | > 50 µM | > 50 µM | > 50 µM | > 50 µM | 48.4 µM | > 50 µM | 6.04 µM | 50 µM | 7.09 µM | 0.51 µM | 4.51 µM | 1.71 µM | 75% | > 10 µM | inactive | inactive | Activity [21]: inactive; Activity [22]: inactive; Activity [23]: inactive
4 | OC[C@H]1O[C@@H](n2c3ccoc3c3c(-c4ccoc4)ncnc32)[C@H](O)[C@@H]1O | 0.78 µM | > 44.4 µM | > 44.4 µM | 0.52 µM | > 50 µM | > 50 µM | 0.21 µM | > 50 µM | 12.1 µM | 10.7 µM | 0.42 µM | 9.78 µM | 0.64 µM | 1.92 µM | 6.71 µM | 13.1 µM | 38% | > 10 µM | inactive | inactive | Activity [21]: inactive; Activity [22]: inactive; Activity [23]: inactive
5 | Cn1ccc2c1c1c(N)ncnc1n2[C@@H]1O[C@H](CO)[C@@H](O)[C@H]1O | 0.46 µM | 40.9 to 44.4 µM | 0.22 µM | > 50 µM | > 50 µM | > 50 µM | 50 µM | > 50 µM | > 50 µM | > 50 µM | > 50 µM | > 50 µM | 50 µM | 2.29 µM | > 50 µM | > 50 µM | 68% | > 10 µM | inactive | inactive | Activity [21]: inactive; Activity [22]: inactive; Activity [23]: inactive
6 | Nc1ncnc2c1ncn2[C@@H]1O[C@H](CO)[C@@H](O)[C@H]1O [ADENOSINE] | – | – | – | – | – | – | – | – | – | – | – | – | – | – | – | – | 73% | – | – | – | –
7 | OC[C@H]1O[C@@H](n2c3ccoc3c3c(-c4cc5ccccc5o4)ncnc32)[C@H](O)[C@@H]1O | 5.34 µM | > 44.4 µM | > 44.4 µM | > 50 µM | > 50 µM | 49.3 µM | 14.1 µM | 37.1 µM | 48.8 µM | 46.5 µM | 39.6 µM | 24.3 µM | 37.8 µM | > 50 µM | 2.83 µM | > 50 µM | 58% | 0.336 µM | inactive | inactive | Activity [21]: inactive; Activity [22]: inactive; Activity [23]: inactive
8 | Cn1ccc2c3c(N)ncnc3n([C@@H]3O[C@H](CO)[C@@H](O)[C@H]3O)c21 | 27.3 µM | 34.6 to 44.4 µM | 33.9 µM | > 50 µM | > 50 µM | > 50 µM | > 50 µM | > 50 µM | > 50 µM | > 50 µM | > 50 µM | > 50 µM | > 50 µM | > 50 µM | > 50 µM | > 50 µM | 0% | > 10 µM | inactive | inactive | Activity [21]: inactive; Activity [22]: inactive; Activity [23]: inactive
9 | CN(C)c1ncnc2c1c1ccn(C)c1n2[C@@H]1O[C@H](CO)[C@@H](O)[C@H]1O | > 44.4 µM | > 44.4 µM | > 44.4 µM | > 50 µM | > 50 µM | > 50 µM | > 50 µM | > 50 µM | > 50 µM | > 50 µM | > 50 µM | > 50 µM | > 50 µM | > 50 µM | > 50 µM | > 50 µM | 0% | > 10 µM | inactive | inactive | Activity [21]: inactive; Activity [22]: inactive; Activity [23]: inactive
10 | CC(C)C(=O)OC[C@H]1O[C@@H](n2ccc(N)nc2=O)[C@](C)(F)[C@@H]1OC(=O)C(C)C [MERICITABINE] | – | > 44.4 µM | – | – | – | – | – | – | – | – | – | – | – | – | – | – | – | – | – | – | –
